Test results from PMC5379986 (The Journal of Experimental Medicine, 2017).

Legend:
primary microglia = assay: qPCR analysis of mRNA from primary microglia of LA-1-treated mice; type: in vivo, mouse; settings: microglia from LA-1-treated mice, qPCR normalized to GAPDH, n = 5
Procedure, shortened: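 Mice received test compound i.p. daily for 10 d (500 µl of 50 µM; DMSO/PBS vehicle). Microglia were isolated from perfused, dissociated brains with CD45 microbeads and frozen immediately for RNA. cDNA diluted 1:20 was amplified with SYBR Green. Expression was calculated by ΔΔCt relative to GAPDH.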

[1] = system: APP-overexpressing Chinese hamster ovary cells; assay: APP expression and processing after LA-1 treatment; type: cell-based; settings: APP-overexpressing CHO cells, lysates and supernatants after 6 h; Fig. S2 A–F
Procedure, shortened: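 Cells were APP-overexpressing CHO cells exposed to test compound in serum-free culture medium. Lysates and supernatants were harvested after 6 h.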

ISF Aβ = type: in vivo, mouse; settings: 4-h LA-1 infusion and 12-h washout; n = 2 mice; Fig. 5 D, E
Procedure, shortened: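 A 38-kD cutoff microdialysis probe was placed in the left hippocampus (bregma −3.1, midline −2.5, 3.2 mm below dura, 12°). It was perfused at 1 µl/min with 0.15% BSA artificial CSF, pH 7.35. After 8 h baseline, test compound was reverse-dialysed at 100 µM. Fractions were collected every 60–90 min, and Aβ40 was measured by sandwich ELISA (mHJ2 capture, mHJ5.1 detection). Male mice were used.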

CR3^kd cells = assay: Cell-based Aβ degradation assay with LA-1 treatment in CR3 knockdown cells; settings: CR3 knockdown BV2 cells; Fig. 4 B
Procedure, shortened: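 CR3kd BV2 cells carried a stable CD11b-targeting shRNA lentivirus; controls carried empty vector. Lines were selected with 5 µg/ml puromycin and sorted for CD11b <80% of control. Cells were seeded at 250,000/well and attached overnight. Test compound or vehicle in serum-free DMEM was added 30 min before 1 µg/ml Aβ1-42. Timed samples went into 2× protease inhibitor. Total Aβ was measured by electrochemiluminescent ELISA (21D12 capture, 3D6 detection, Aβ1-40 standards).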

[2] = Mass spectrometric analysis of LA-1 in brain and plasma; type: in vivo, mouse; settings: concluded from brain levels after single i.p. dose, perfused brains
Procedure, shortened: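 Male C57BL/6 mice received 500 µl of 50 µM test compound i.p., three mice per time point, sampled from 5 min to 8 h. EDTA plasma and PBS-perfused hemibrains were collected; brain was homogenised in water. Extracts diluted in methanol/acetonitrile were analysed by C18 LC-MS/MS (isocratic 85% acetonitrile, MRM m/z 420.103→375.800 and 420.103→230.000). Levels were interpolated from spiked-matrix standard curves by cubic regression.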

[3] = system: acutely isolated microglia and PBMCs; type: in vivo, mouse; settings: after 10 d of LA-1 injections; n = 5 mice per group; Fig. S2 I, J
Procedure, shortened: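 Mice received 500 µl of 50 µM test compound or DMSO vehicle in PBS i.p. daily for 10 d. Microglia were isolated from perfused, enzymatically dissociated brains with CD45 microbeads, and PBMCs by Ficoll. Cells were kept on ice, washed and Fc-blocked 15 min. They were then stained 30 min with labelled antibodies against CD162, CD62L, CD18, CD54, CD14, CD49d, CD11a and CD11b.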

BBB penetration [2]: demonstrating BBB penetration | Vascular adhesion markers on acutely isolated microglia and PBMCs [3]: no changes
Compound: O=C(O)c1ccc(-c2ccc(/C=C3\SC(=S)N(Cc4ccccc4)C3=O)o2)cc1 [LA-1, Leukadherin 1]
tPA mRNA in microglia (primary microglia; Fig. 4 E): significant increase | MMP2 or MMP9 mRNA levels in microglia (primary microglia; Fig. 4 F): did not observe differences | APP expression and processing [1]: did not change | Reversibility of ISF Aβ reduction after exchanging drug for perfusion buffer (ISF Aβ): reversible | LA-1 effect on Aβ degradation in CR3^kd cells (CR3^kd cells): absent
